Test results published in ChEMBL document CHEMBL1125479, “Methoxytetrahydropyrans. A new series of selective and orally potent 5-lipoxygenase inhibitors” (J Med Chem, 1992).
Where “and” joins values, the source holds several entries; their conditions need not be identical. Equal entries are not always repeated.

Key:
Rattus norvegicus [1] = assay: Ex vivo potency against rat blood after 1 hr peroral administration; type: functional; details: po, 3 h, in the assay text read “after 3 hr” for “after 1 hr”
Outline: (§1)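 Rats dosed orally (1 mL/kg) with compound dissolved in DMSO and suspended in 0.5% (hydroxypropyl)methylcellulose with 0.1% polysorbate 80; controls got vehicle.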

[2] = target: T1, Polyunsaturated fatty acid 5-lipoxygenase (Homo sapiens, UniProt P09917); assay: In vitro inhibition of leukotriene B4 synthesis in human whole blood by inhibiting 5-LPO (5-lipoxygenase); type: tissue-based
T1 sequence (P09917 whole entry): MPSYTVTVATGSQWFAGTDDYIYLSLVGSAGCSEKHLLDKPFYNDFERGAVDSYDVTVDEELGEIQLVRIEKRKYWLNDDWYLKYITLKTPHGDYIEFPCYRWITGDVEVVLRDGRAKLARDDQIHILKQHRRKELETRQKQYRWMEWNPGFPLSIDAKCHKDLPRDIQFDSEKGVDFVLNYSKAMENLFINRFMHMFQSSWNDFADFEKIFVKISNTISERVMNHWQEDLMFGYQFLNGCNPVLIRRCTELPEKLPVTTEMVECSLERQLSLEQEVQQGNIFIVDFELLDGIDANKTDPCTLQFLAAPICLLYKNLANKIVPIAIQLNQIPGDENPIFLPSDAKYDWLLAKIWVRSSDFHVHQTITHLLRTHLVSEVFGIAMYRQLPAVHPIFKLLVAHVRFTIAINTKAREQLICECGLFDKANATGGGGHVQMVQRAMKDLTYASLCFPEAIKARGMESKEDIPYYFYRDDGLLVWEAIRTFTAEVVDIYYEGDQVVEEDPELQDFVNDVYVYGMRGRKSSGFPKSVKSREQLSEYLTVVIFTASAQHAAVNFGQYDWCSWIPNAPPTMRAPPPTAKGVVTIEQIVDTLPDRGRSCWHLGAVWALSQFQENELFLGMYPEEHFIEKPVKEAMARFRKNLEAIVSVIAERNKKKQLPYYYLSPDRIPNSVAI
Outline: (§2)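 Heparinized human whole blood preincubated with compound, then stimulated with calcium ionophore A23187; LTB4 (5-LPO product) and TxB2 (cyclooxygenase product) generation measured.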

Rattus norvegicus [3] = assay: Compound was tested for the generation of eicosanoid in inflammatory exudate after 3 hr peroral administration; type: functional; details: po
Outline: (§3)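 Male Alderley Park rats (130-150 g) given a subcutaneous air pouch (20 mL sterile air under halothane, reinflated with 10 mL 3 days later). After a further 3 days, oral dosing (DMSO solution in 0.5% HPMC/0.1% polysorbate 80, 1 mL/kg) or vehicle, then 1 mL of 1% zymosan in saline into the pouch.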

[4] = target: T1, Polyunsaturated fatty acid 5-lipoxygenase; assay: In vitro inhibition of leukotriene B4 synthesis in human whole blood by inhibiting 5-lipoxygenase; type: tissue-based; outline: as §2
Rattus norvegicus [5] = assay: Ex vivo potency in rat blood for eicosanoid generation 3 hr after peroral administration; type: functional; details: po; outline: as §1
[6] = In vitro inhibition of thromboxane B2 in human whole blood Value; type: tissue-based; outline: as §2
Rattus norvegicus [7] = assay: Ex vivo potency in for eicosanoid generation in inflammatory exudate of rat 3 hr after peroral administration; type: functional; details: po; outline: as §3
[8] = Aqueous solubility was determined; type: physicochemical; details: buffer
[9] = Logarithm of partition coefficient was determined; type: physicochemical; details: octanol/water
Rattus norvegicus [10] = assay: Ex vivo potency in rat blood for eicosanoid generation 1 hr after peroral administration; type: functional; details: po; outline: as §1
Homo sapiens = species: Homo sapiens; assay: In vitro inhibition of leukotriene B4 in human whole blood; type: functional; outline: as §2
Mus musculus = species: Mus musculus; assay: In vitro inhibitory activity against leukotriene synthesis in mouse macrophages; type: functional
Rattus norvegicus [11] = assay: Ex vivo potency against rat blood after 3 hr peroral administration; type: functional; details: po; outline: as §1

Structure (SMILES)	IC50 [4]	ED50 (Rattus norvegicus [7])	further results
CC(C)c1ccc2c(c1)c(SC(C)(C)C)c(CC(C)(C)C(=O)[O-])n2Cc1ccc(Cl)cc1.[Na+]			ED50 (Rattus norvegicus [1]): 3 mg/kg; IC50 [2]: 1100 nM; ED50 (Rattus norvegicus [3]): 2 mg/kg
COC1(c2cccc(OCc3ccc4ccc(=O)n(C)c4c3)c2)CCOCC1	200 nM		ED50 (Rattus norvegicus [5]): > 3 mg/kg
CC(c1cc2ccccc2s1)N(O)C(N)=O (stereo not given) [ZILEUTON]		3 mg/kg	IC50 [6]: 40000 nM
COC1(c2cc(F)cc(OCc3ccc4c(ccc(=O)n4C)c3)c2)CCOCC1 [ZD-2138]	20 nM	0.3 mg/kg	IC50 [6]: > 500000 nM; Delta logS [8]: 0.9; delta Log P [9]: -1.7; ED50 (Rattus norvegicus [5]): 0.9 mg/kg; ED50 (Rattus norvegicus [10]): 1 mg/kg
COC1(c2cc(F)cc(OCc3ccc4c(c3)oc(=O)n4C)c2)CCOCC1	200 nM	> 1.5 mg/kg	
COC1(c2cc(F)cc(OCc3ccc4c(=O)n(C)ccc4c3)c2)CCOCC1	200 nM	> 1.5 mg/kg	
COC1(c2cccc(OCc3ccc4ccccc4c3)c2)CCN(C)CC1	> 40000 nM		
COC1(c2cccc(OCc3ccc4ccccc4c3)c2)CCCCOC1 (stereo not given)	2500 nM		
COC1(c2cccc(OCc3ccc4ccccc4c3)c2)CCOC1 (stereo not given)	700 nM		
COC(C)(c1nccs1)c1cccc(OCc2ccc3ccccc3c2)c1C (stereo not given)			IC50 (Homo sapiens): 1000 nM
COC1(c2cccc(OCc3ccc4ccccc4c3)c2)CC[S+]([O-])CC1 (stereo not given)	4200 nM		
COC1(c2cc(OCc3ccc4ccccc4c3)ccc2C)CCOCC1	40000 nM		
COC1(c2cc(F)cc(OCc3ccc4c(c3)n(C)c(=O)n4C)c2)CCOCC1	80 nM	1.5 mg/kg	Delta logS [8]: 1; delta Log P [9]: -1.7
COC1(c2cccc(OCc3ccc4ccccc4c3)c2)CCOCC1	70 nM	10 mg/kg	IC50 (Mus musculus): 0.5 nM; ED50 (Rattus norvegicus [5]): 10 mg/kg; ED50 (Rattus norvegicus [10]): 5 mg/kg
CCC(OC)(c1ccc(OCc2ccc3ccccc3c2)cc1)c1nccs1 (stereo not given)	40000 nM		
COC1(c2cc(F)cc(OCc3ccc4c(c3)sc(=O)n4C)c2)CCOCC1	40 nM	1.5 mg/kg	Delta logS [8]: 0.8; delta Log P [9]: -1.2
COC1(c2cccc(OCC#Cc3ccccc3)c2)CCOCC1	70 nM		
CCC(OC)(c1cccc(OCC#Cc2ccccc2)c1)c1nccs1 (stereo not given)	900 nM and 1000 nM		
COC1(c2cccc(OCc3cccc4c3ccc(=O)n4C)c2)CCOCC1	1300 nM		ED50 (Rattus norvegicus [5]): > 3 mg/kg
COC1(c2cccc(OCc3ccc4c(ccc(=O)n4C)c3)c2)CCOCC1		3 mg/kg	Delta logS [8]: 1.8; delta Log P [9]: -2; ED50 (Rattus norvegicus [5]): 1.5 mg/kg

Structure (SMILES)	IC50 [4]	ED50 (Rattus norvegicus [7])	further results
COC1(c2cc(F)cc(OCc3ccc4c(c3)C(C)(C)C(=O)N4C)c2)CCOCC1	80 nM	> 1.5 mg/kg	
COC1(c2cccc(OCc3ccc4ccccc4c3)c2)CCSCC1	400 nM		IC50 (Homo sapiens): 400 nM
COC1(c2cc(F)cc(OCc3ccc4nc(O)ccc4c3)c2)CCOCC1	600 nM		ED50 (Rattus norvegicus [5]): > 3 mg/kg
COC(C)(c1cccc(OCc2ccc3ccccc3c2)c1)c1nccs1 (stereo not given)	500 nM		
COC1(c2cc(F)cc(OCc3ccc4c(c3)ncc(=O)n4C)c2)CCOCC1	50 nM	1.5 mg/kg	Delta logS [8]: 1.8; delta Log P [9]: -2.3
COC1(c2cccc(OCC#Cc3ccccn3)c2)CCOCC1	400 nM		ED50 (Rattus norvegicus [10]): 100 mg/kg
COC1(c2cc(F)cc(OCc3cc4ccccc4n(C)c3=O)c2)CCOCC1	400 nM	> 1.5 mg/kg	
COC1(c2cc(F)cc(OCc3ccc4ncncc4c3)c2)CCOCC1	200 nM		Delta logS [8]: 1.5; delta Log P [9]: -2.1; ED50 (Rattus norvegicus [10]): > 100 mg/kg
COC1(c2cccc(OCc3ccc4ccccc4c3)c2)CCS(=O)(=O)CC1	10600 nM		
COC1(c2cccc(OCc3ccc4ccccc4c3)c2)COC1	2500 nM		
CCOC(C)=O.COC1(c2cc(F)cc(OCc3ncc4ccccc4n3)c2)CCOCC1	200 nM		Delta logS [8]: 1.9; delta Log P [9]: -1.9; ED50 (Rattus norvegicus [10]): > 10 mg/kg
COC1(c2ccc(OCc3ccc4ccccc4c3)cc2)CCOCC1	19000 nM		
COC1(c2cccc(OCc3ccc4ccccc4c3)c2)CCC(=O)CC1	3400 nM		
CCOC(C)=O.COC1(c2cc(F)cc(OCc3cc4ccccc4nc3O)c2)CCOCC1			ED50 (Rattus norvegicus [10]): > 100 mg/kg
COC1(c2cccc(OCc3ccc4ccccc4c3)c2C)CCOCC1	600 nM		
COC1(c2cccc(OCc3ccc4ccccc4c3)c2)CCCCC1	2600 nM		
COC1(c2cccc(OCc3ccc4ccccc4c3)c2)CCCOCC1 (stereo not given)	200 nM		
COC1(c2cc(F)cc(OCc3ccc4nccnc4c3)c2)CCOCC1		30 mg/kg	Delta logS [8]: 1.8; delta Log P [9]: -1.8; ED50 (Rattus norvegicus [10]): 30 mg/kg
COC1(c2cc(F)cc(OCc3ccc4oc(=O)ccc4c3)c2)CCOCC1			ED50 (Rattus norvegicus [11]): > 3 mg/kg; IC50 [2]: 300 nM
COC1(c2cccc(OCc3ccc4ccccc4c3)c2)CCCOC1 (stereo not given)	1700 nM		IC50 (Homo sapiens): 2800 nM
